Results on twelve molecules are retold here after PubChem BioAssay.

Molecules are shown by their SMILES. Active and inactive are the calls of the source.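 How the source made its calls, unless noted: active means inhibition at or above 50% relative to wild type and mutant plate controls; inactive means inhibition below 50%.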

Experiment [1] is described as follows: inhibitors of TNFa-induced NFkB p65 translocation, primary screen, imaging, HUVEC, MLSMR starter and 10KST1 sets (AID 438;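 active means inhibition above 20% together with a positive visual image hit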;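 further: compound added about 3h40 before a 20 min TNFalpha stimulation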;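 on inhibition: signal is the nuclear over cytoplasmic p65 intensity ratio per well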). Conditions: HUVEC TNFa-induced p65 nuclear translocation; cell count: measured here: nuclei count (cytotoxicity indicator), at 2.08 µM; inhibition: at 2 µM, stronger effect = higher value, 0% TNFa-plus-vehicle, 100% no-TNFa wells.
Experiment [2] is described as follows: endothelial E-selectin expression blockers – imaging, HUVEC, immunofluorescence, MLSMR starter and 10KST1 sets, primary screen (AID 487;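 active means visually confirmed hit in the image check and inhibition above 20%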;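 on inhibition: signal is fraction of cell area covered by stained E-selectin grains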;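 on nuclei count: 100% = median nuclei count of all wells on the same plate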). The settings on record: HUVEC TNFalpha-induced E-selectin immunofluorescence imaging, at 2 µM; inhibition: stronger effect = higher value; nuclei count: measured here: cell number, toxicity.
Experiment [3] is described as follows: Primary imaging screen for DUSP6 inhibitors that restore phospho-Erk in transfected HeLa cells, chemical complementation (AID 609;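 active means compounds giving at least 50% inhibition in the cell-based MKP-3 phosphatase rescue imaging test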;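 on inhibition: phospho-Erk level distribution per well compared with pooled transfected vehicle control wells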). The settings on record: HeLa MKP-3 transfected, phospho-Erk imaging KS statistic, at 10 µM, cells stimulated with TPA for 15 min.
Experiment [4] has as its target Dual specificity protein phosphatase 6 (Homo sapiens) (UniProt Q16828). The experiment is described as above. The settings on record: HeLa MKP-3 transfected, phospho-Erk imaging KS statistic; at 10 µM; stronger effect = higher value; cells stimulated with TPA for 15 min.
Experiment [5] concerns the target Voltage-gated potassium channel subunit beta-2 (Rattus norvegicus) (UniProt P62483). The experiment is described as follows: inhibitors of rat Kvbeta2 reductase activity – biochemical, NADPH fluorescence, primary screen (AID 622;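 active means fluorescence slope higher than the sample average by over 3 SD, cut at about -0.22 in these data, passing the limit was not always enough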;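 further: slope of raw intensity against log time taken from 70 to 1610 s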). Conditions: recombinant KvBeta, 4-cyanobenzaldehyde reduction, at 10 µM, stronger effect = higher value.
Experiment [6] has the same target. The experiment is described as follows: enhancers of rat Kvbeta2 NADPH turnover – biochemical, NADPH fluorescence, primary screen (AID 623;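 active means NADPH fluorescence slope more negative than the mean of all samples by about 3 SD, 99.7% confidence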;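 further: fluorescence intensity change per second fitted from 20 to 320 s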). Conditions: Recombinant KvBeta, NADPH fluorescence decrease slope, 10 min; at 10 µM; stronger effect = lower value.
The target in experiment [7] is Alpha-2C adrenergic receptor (Homo sapiens) (UniProt P18825). Put plainly: compounds altering alpha2C-coupled GIRK flux – cell-based, HEK293 alpha2C/GIRK1/2, thallium flux, primary screen (AID 624;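 active means fluorescence slope after compound addition differing from the mean of all screened samples at 99.7% confidence, in either direction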;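 further: slope of fluorescence ratio to pre-addition baseline per second over 15 to 24 s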). Conditions: thallium flux BTC fluorescence, at 10 µM, actives lie on both sides.
Chain of Alpha-2C adrenergic receptor (Homo sapiens) (P18825 whole entry, looked up): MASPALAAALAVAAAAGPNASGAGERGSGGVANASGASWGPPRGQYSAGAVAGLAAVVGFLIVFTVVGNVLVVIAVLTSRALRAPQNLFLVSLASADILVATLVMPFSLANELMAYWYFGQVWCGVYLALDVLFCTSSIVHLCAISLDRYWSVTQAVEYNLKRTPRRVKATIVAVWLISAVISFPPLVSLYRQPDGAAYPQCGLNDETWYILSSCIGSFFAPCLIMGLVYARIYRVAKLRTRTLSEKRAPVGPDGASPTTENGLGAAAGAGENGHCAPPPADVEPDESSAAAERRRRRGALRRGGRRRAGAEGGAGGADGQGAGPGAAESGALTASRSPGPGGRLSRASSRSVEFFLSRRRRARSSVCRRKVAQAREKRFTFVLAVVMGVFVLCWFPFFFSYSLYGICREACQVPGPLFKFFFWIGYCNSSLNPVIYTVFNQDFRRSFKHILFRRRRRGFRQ
Experiment [8] can be described thus: inhibitors of larval lipid processing in zebrafish, primary screen, whole organism, PED6 fluorescence, gall bladder and intestine (AID 686;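 active means a full or partial loss of lipid-probe fluorescence in the fish gall bladder, intestine or both, judged by eye; inactive means no fluorescence loss, or compound toxic to the fish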;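 further: larvae 5 to 7 days old with five fish per well; signal comes from phospholipase A2 cleavage of quenched PED6 carried via bile; overnight exposure to compound and PED6 before scoring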). The settings on record: Zebrafish larvae PED6 lipid processing, fluorescence scoring; screened at 20 µM (by protocol). The method in brief:
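Also added: quenched phospholipase substrate PED6, 100 nM final, ingested by larvae; System: zebrafish larvae, 5-7 d; Quantity: 5 larvae per well; Compound: 20 µM single dose; Schedule: overnight compound and PED6 incubation; Read-out: visual per-well fluorescence inhibition score; Measured by: By-eye fluorescence microscopy; Medium: E3.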

The nature of experiment [9]: loss of swimming-algae plug formation – whole organism, Chlamydomonas reinhardtii, WT vs cilia-less mutant, absorbance, 96-well, primary screen (AID 463189).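 Further: 0% = wild type cc124 cells in DMSO and 100% = ciliumless bld1 mutant cells.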 The settings on record: Chlamydomonas reinhardtii gravitaxis, OD600 absorbance, 2 days; at 10 µM; stronger effect = higher value.
Setting [10] is: measured here: cell density z-score.
[11] abbreviates: measured here: nuclear c-Myc green intensity z-score.
The mark [12] stands for this setting: measured here: nuclear pErk red intensity z-score, stronger effect = higher value.

Usually inhibition stands for the relative decrease from the control value, in per cent.

Chain of Dual specificity protein phosphatase 6 (Homo sapiens) (Q16828 whole entry, looked up): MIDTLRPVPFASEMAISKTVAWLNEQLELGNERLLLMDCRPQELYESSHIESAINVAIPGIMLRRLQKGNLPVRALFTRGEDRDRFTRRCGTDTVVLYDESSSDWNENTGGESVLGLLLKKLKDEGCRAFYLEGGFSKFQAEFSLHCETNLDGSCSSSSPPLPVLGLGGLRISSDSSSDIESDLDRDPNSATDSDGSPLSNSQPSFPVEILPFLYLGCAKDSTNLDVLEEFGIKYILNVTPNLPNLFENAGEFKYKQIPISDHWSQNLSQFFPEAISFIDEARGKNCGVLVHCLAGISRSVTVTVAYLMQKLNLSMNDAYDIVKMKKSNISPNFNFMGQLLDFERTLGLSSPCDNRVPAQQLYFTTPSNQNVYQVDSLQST
Chain of Voltage-gated potassium channel subunit beta-2 (Rattus norvegicus) (P62483 whole entry, looked up): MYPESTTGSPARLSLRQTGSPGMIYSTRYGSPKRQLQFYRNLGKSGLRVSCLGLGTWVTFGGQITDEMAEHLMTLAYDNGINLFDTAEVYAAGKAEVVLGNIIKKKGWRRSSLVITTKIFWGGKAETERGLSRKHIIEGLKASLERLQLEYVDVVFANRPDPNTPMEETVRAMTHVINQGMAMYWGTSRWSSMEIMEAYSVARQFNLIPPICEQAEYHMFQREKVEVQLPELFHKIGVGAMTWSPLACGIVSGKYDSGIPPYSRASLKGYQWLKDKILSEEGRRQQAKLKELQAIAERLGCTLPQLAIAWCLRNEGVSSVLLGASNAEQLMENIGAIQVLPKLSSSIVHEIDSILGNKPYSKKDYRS

Consider `COc1cccc(-c2nc(NCC3CCCO3)c3ccccc3n2)c1O` (stereo unspecified), for which the cell count in experiment [1] came to 553. The inhibition in [1] was -3.3% (inactive); in [2], -74.2% (inactive); in experiment [4], 1.6e-07% (inactive); in [9], 55.5% (active). The molecule further came in with a nuclei count in experiment [2] of 131%. Besides, the values for the z-score in experiment [3] (setting [10]), in [3] (setting [11]) and in experiment [3] (setting [12]) were -1.22, 0.707 and 0.124, respectively. In addition, in [5], the fluorescence slope was -0.34 (inactive). Besides, in [6], the NADPH fluorescence slope is -2.8e-05 (inactive). Also, the slope in experiment [7] was 0.00373 (inactive). Moreover, the molecule was called inactive in [8].
For the molecule `COc1ccccc1N1CCN(CCCCOc2ccc(F)cc2)CC1`, the cell count in experiment [1] came to 461. In addition, the inhibition was -6.8% (inactive) in experiment [1], -62.1% (inactive) in experiment [2], 26.6% (inactive) in [4] and 9.82% (inactive) in experiment [9]. For the same molecule, in experiment [2], the nuclei count was found to be 116%. In addition, the z-score in [3] (setting [10]) is 1.12; in experiment [3] (setting [11]), -0.735; in experiment [3] (setting [12]) it was -0.613. In addition, in experiment [5], the fluorescence slope was -0.52 (inactive). For the same molecule, in [6], the NADPH fluorescence slope was -3.7e-05 (inactive). Moreover, the slope in experiment [7] was 0.00493 (inactive). Further, in [8], the outcome was inactive.
With `O=C1OC2CCC1(c1ccccc1)C2` (stereo unspecified), the cell count in [1] turned out to be 573. The inhibition is -7% (inactive) in experiment [1], 40.2% (inactive) in experiment [2], -5.89% (inactive) in experiment [4] and -4.76% (inactive) in experiment [9]. This molecule also gave a nuclei count in experiment [2] of 137%. For the same molecule, the z-score in experiment [3] (setting [10]) was -1.09; in [3] (setting [11]), 0.357; in experiment [3] (setting [12]), 0.719. In experiment [5], the fluorescence slope is -0.524 (inactive). Moreover, the NADPH fluorescence slope in experiment [6] is -7.2e-05 (inactive). Also, in experiment [7], the slope was 0.00472 (inactive). For the same molecule, the molecule was called inactive in [8].
Regarding `N#CC1=C(SCC(=O)c2ccc(Cl)cc2)NC2=C(C(=O)CCC2)C1c1ccco1` (stereo unspecified), in [1], the cell count worked out at 362. Besides, the inhibition in [1] was -6.1% (inactive); in experiment [2], -118% (inactive); in [4], 9.42% (inactive); in experiment [9] it was 13.1% (inactive). Also, the nuclei count in experiment [2] worked out at 147%. Further, the z-score is 1.13 in experiment [3] (setting [10]), -0.168 in [3] (setting [11]) and -0.867 in [3] (setting [12]). In addition, the fluorescence slope in experiment [5] is -0.422 (inactive). Also, the NADPH fluorescence slope in [6] is -0.000127 (inactive). For the same molecule, the slope in experiment [7] was 0.00564 (inactive). Besides, the outcome in [8] is “active; weak signal in gallbladder and intestine”.
For `CCC1(C)Cc2c(sc3c2c(=O)n(C)c2nnc(SCC(=O)c4ccc(Cl)cc4)n32)CO1` (stereo unspecified), in [1], the cell count is 559. The inhibition is -2.6% (inactive) in [1], -61.6% (inactive) in experiment [2], 9.82% (inactive) in experiment [4] and -10.8% (inactive) in experiment [9]. Moreover, the nuclei count in [2] stood at 121%. The z-score in experiment [3] (setting [10]) is -1.48; in experiment [3] (setting [11]), 3.25; in [3] (setting [12]), -1.65. For the same molecule, in [5], the fluorescence slope was -0.37 (inactive). Besides, the NADPH fluorescence slope in experiment [6] was 2e-05 (inactive). Also, the slope in experiment [7] was 0.00685 (inactive). In experiment [8], the result was inactive.
As for `CCOCCN(C(=O)COC)c1cccc(OC)c1`, in experiment [1], the cell count was 368. Also, the inhibition is 4.6% (inactive) in [1], 19.2% (inactive) in [2], -5.62% (inactive) in experiment [4] and -16.2% (inactive) in experiment [9]. In experiment [2], this molecule registered a nuclei count of 124%. The z-score in experiment [3] (setting [10]) is 0.00474; in [3] (setting [11]), 0.972; in experiment [3] (setting [12]), 0.0482. Also, in [5], the fluorescence slope is -0.321 (inactive). For the same molecule, the NADPH fluorescence slope in experiment [6] is 1.5e-05 (inactive). For the same molecule, the slope in experiment [7] is 0.00531 (inactive). Moreover, the call in experiment [8] was inactive.
As to `N#CCCSc1nc(N2CCOCC2)c2c(c1C#N)CCCC2`, the cell count in [1] was determined as 572. Further, the inhibition in experiment [1] is -15.5% (inactive); in experiment [2] it was -43.5% (inactive); in experiment [4], 5.65% (inactive); in experiment [9], -11.5% (inactive). In experiment [2], this molecule yielded a nuclei count of 168%. In addition, the z-score in experiment [3] (setting [10]) is -1.47; in experiment [3] (setting [11]), -0.393; in experiment [3] (setting [12]), -0.37. The fluorescence slope in [5] is -0.357 (inactive). The NADPH fluorescence slope in [6] was 1.4e-05 (inactive). Also, the slope in experiment [7] was 0.00506 (inactive). For the same molecule, the molecule was called inactive in experiment [8].
For `Oc1c(C=NCc2ccncc2)sc2ccccc12`, in experiment [1], the cell count amounted to 666. Further, the inhibition is -11.1% (inactive) in [1], -63.6% (inactive) in experiment [2], -4.27% (inactive) in experiment [4] and -6.05% (inactive) in [9]. Besides, the nuclei count in [2] amounted to 177%. For the same molecule, the z-score is -0.185 in experiment [3] (setting [10]), 0.688 in experiment [3] (setting [11]) and 2.15 in [3] (setting [12]). Further, the fluorescence slope in experiment [5] is -0.425 (inactive). Moreover, the NADPH fluorescence slope in [6] was -6.8e-05 (inactive). Further, the slope in experiment [7] is 0.00509 (inactive). Moreover, the molecule was called inactive in [8].
Consider `CC(C)(C)C1=Nn2c(nnc2-c2ccccn2)SC1`, for which the cell count in experiment [1] is 537. The inhibition was -5.5% (inactive) in [1], -200% (inactive) in experiment [2], -2.47% (inactive) in experiment [4] and -9.77% (inactive) in experiment [9]. Besides, in experiment [2], the nuclei count stood at 165%. The values for the z-score in [3] (setting [10]), in [3] (setting [11]) and in experiment [3] (setting [12]) were 1.25, 0.795 and -0.0968, respectively. In [5], the fluorescence slope is -0.417 (inactive). Also, in experiment [6], the NADPH fluorescence slope is -0.000136 (inactive). The slope in experiment [7] was 0.00561 (inactive). In experiment [8], the outcome was inactive.
With `CN(C)c1nc2n(c(=S)n1)CCS2`, in [1], the cell count came out at 604. In addition, the inhibition in experiment [1] is -3.2% (inactive); in experiment [2] it was -204% (inactive); in [4], 16.1% (inactive); in experiment [9], -16.2% (inactive). This molecule also gave a nuclei count in experiment [2] of 109%. Moreover, the results for the z-score in experiment [3] (setting [10]), in [3] (setting [11]) and in experiment [3] (setting [12]) were -0.355, -0.0746 and 0.173, respectively. In addition, the fluorescence slope in experiment [5] was -0.409 (inactive). For the same molecule, the NADPH fluorescence slope in experiment [6] was -2e-05 (inactive). In addition, the slope in experiment [7] is 0.00562 (inactive). Besides, in [8], the molecule was called inactive.
Turning to `CC1=CC=CN2CC(O)CN=C12` (stereo unspecified), the cell count in experiment [1] came out at 552. For the same molecule, the inhibition in [1] is -3.9% (inactive); in experiment [2], -109% (inactive); in [4], 22.1% (inactive); in experiment [9] it was 4.05% (inactive). Besides, the nuclei count in experiment [2] was 196%. In addition, the results for the z-score in experiment [3] (setting [10]), in [3] (setting [11]) and in experiment [3] (setting [12]) were -0.0904, 1.89 and -0.427, respectively. The fluorescence slope in [5] was -0.33 (inactive). Also, the NADPH fluorescence slope in [6] was -1.5e-05 (inactive). For the same molecule, the slope in [7] was 0.00477 (inactive). Also, the result in [8] was inactive.
Turning to `COc1cc(-c2nn3c(C4CCCCC4)nnc3s2)cc(OC)c1OC`, the cell count in experiment [1] amounted to 535. For the same molecule, the inhibition was -28.6% (inactive) in [1], -115% (inactive) in [2], -7.86% (inactive) in experiment [4] and 12.1% (inactive) in experiment [9]. The nuclei count in experiment [2] was determined as 167%. Further, the z-score in [3] (setting [10]) is -1.15; in [3] (setting [11]) it was 0.143; in experiment [3] (setting [12]), 1.4. Also, in experiment [5], the fluorescence slope is -0.479 (inactive). The NADPH fluorescence slope in [6] was -0.000183 (inactive). Also, the slope in experiment [7] was 0.00564 (inactive). Moreover, the result in experiment [8] was inactive.
